# Measurements as given in ChEMBL document CHEMBL4364341, “Radiosensitization of Head and Neck Squamous Cell Carcinoma (HNSCC) by a Podophyllotoxin” (ACS Med Chem Lett, 2019).
# Activity calls are given as the source filed them. No cut-off for these calls is given here.
# Experiments:
# FaDu [1] = assay: Induction of apoptosis in human FADU cells assessed as decrease in Bcl2 at 0.5 uM incubated for 48 hrs by immunoblot analysis; type: functional, cell-based
# Outline: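 FaDu cells received compound at 0.5 μM, 5 Gy IR, or both. After 48 h, lysates were immunoblotted for NRF2, cyclin B1, CDK1, Bax and Bcl-2. Membranes were then stripped and reprobed for β-actin as the loading control.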
# SCC-25 [2] = assay: Antiproliferative activity against human SCC25 cells assessed as fractional inhibition at 0.05 uM after 6 days in absence of irradiation by MTT assay; type: functional
# Outline: (§1)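 FaDu or SCC-25 cells were grown in DMEM with 10% FBS at 37 °C and 5% CO2. They were seeded at 1000 cells/well in 96-well plates for 24 h, then dosed with compound (fresh DMSO stock diluted in medium) or vehicle. After 1 h, X-rays were given with a sliding 5 mm lead shield, so one plate held 0, 2.5, 5 and 10 Gy columns. After 6 days, MTT (0.5 mg/mL, 45 min) was added, then DMSO, and A570 was read. Values were normalised to the unirradiated vehicle control. Fractional inhibition = 1 − surviving fraction.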
# FaDu [3] = assay: Synergistic antiproliferative activity against human FADU cells assessed as combination index at 0.005 uM preincubated for 1 hr followed by irradiation with 2.5 Gy IR and measured after 6 days by MTT assay; type: functional
# Outline: (§2)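 Combination index was calculated by the Chou–Talalay median-effect method from the 6-day MTT viability data of the single-plate compound/X-ray (2.5, 5, 10 Gy) design. CI < 1 denotes synergy, CI = 1 additivity and CI > 1 antagonism.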
# FaDu [4] = assay: Synergistic antiproliferative activity against human FADU cells assessed as fractional inhibition at 0.005 uM preincubated for 1 hr followed by irradiation with 2.5 Gy IR and measured after 6 days by MTT assay (reference value: 0.131); type: functional; outline: as §1
# SCC-25 [5] = assay: Synergistic antiproliferative activity against human SCC25 cells assessed as fractional inhibition at 0.5 uM preincubated for 1 hr followed by irradiation with 5 Gy IR and measured after 6 days by MTT assay (reference value: 0.133); type: functional
# Outline: (§3)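 SCC-25 cells seeded 1000/well in 96-well plates in DMEM/10% FBS and left 24 h. Drug or vehicle added, then after 1 h X-irradiated to 2.5, 5 or 10 Gy on one plate using a shifted lead shield. Plates incubated 6 days, then MTT (0.5 mg/mL, 45 min), DMSO solubilisation, absorbance at 570 nm. Fractional inhibition = 1 − fraction of surviving cells.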
# FaDu [6] = assay: Synergistic induction of apoptosis in human FADU cells at 0.5 uM followed irradiation with 5Gy IR by annexin V FITC and propidium iodide staining based flow cytometry; type: functional, cell-based; settings: TDE = time-dependent effect
# Outline: (§4)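 FaDu or SCC-25 cells, untreated, given 5 Gy IR, drug, or both. Apoptotic cells measured by annexin V flow cytometry 48 h after treatment. Percentage compared with control by t test.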
# SCC-25 [7] = assay: Synergistic antiproliferative activity against human SCC25 cells assessed as combination index at 0.5 uM preincubated for 1 hr followed by irradiation with 5 Gy IR and measured after 6 days by MTT assay; type: functional
# Outline: (§5)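 SCC-25 cells grown in DMEM with 10% FBS at 37 °C, 5% CO2, seeded 1000 cells/well in 96-well plates and left 24 h. Drug in DMSO, diluted in complete medium, added 1 h before X-irradiation. A movable 5 mm lead shield gave 0, 2.5, 5 or 10 Gy on one plate. After 6 days, MTT readout at 570 nm. Combination index by Chou–Talalay from viability data.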
# SCC-25 [8] = assay: Synergistic antiproliferative activity against human SCC25 cells assessed as combination index at 0.05 uM preincubated for 1 hr followed by irradiation with 5 Gy IR and measured after 6 days by MTT assay; type: functional; outline: as §5
# FaDu [9] = assay: Synergistic antiproliferative activity against human FADU cells assessed as combination index at 0.05 uM preincubated for 1 hr followed by irradiation with 10 Gy IR and measured after 6 days by MTT assay; type: functional; outline: as §2
# FaDu [10] = assay: Synergistic antiproliferative activity against human FADU cells assessed as combination index at 0.005 uM preincubated for 1 hr followed by irradiation with 10 Gy IR and measured after 6 days by MTT assay; type: functional; outline: as §2
# FaDu [11] = assay: Synergistic induction of apoptosis in human FADU cells at 0.5 uM followed irradiation with 5Gy IR incubated for 48 hrs by annexin V FITC and propidium iodide staining based flow cytometry; type: functional; outline: as §4
# SCC-25 [12] = assay: Synergistic antiproliferative activity against human SCC25 cells assessed as combination index at 0.5 uM preincubated for 1 hr followed by irradiation with 2.5 Gy IR and measured after 6 days by MTT assay; type: functional; outline: as §5
# FaDu [13] = assay: Synergistic induction of apoptosis in human FADU cells assessed as decrease in Bcl2 at 0.5 uM followed by irradiation with 5 Gy IR incubated for 48 hrs by immunoblot analysis; type: functional, cell-based
# Outline: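 FaDu cells received drug, 5 Gy IR, or both; vehicle-only controls. Lysates collected after 48 h and immunoblotted with primary antibodies to NRF2, cyclin B1, CDK1, Bax and Bcl-2. Membranes stripped and reprobed for beta-actin as loading control.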
# FaDu [14] = assay: Synergistic antiproliferative activity against human FADU cells assessed as fractional inhibition at 0.005 uM preincubated for 1 hr followed by irradiation with 5 Gy IR and measured after 6 days by MTT assay (reference value: 0.097); type: functional; outline: as §1
# FaDu [15] = assay: Antiproliferative activity against human FADU cells assessed as fractional inhibition at 5 uM after 6 days in absence of irradiation by MTT assay; type: functional; outline: as §1
# SCC-25 [16] = assay: Synergistic antiproliferative activity against human SCC25 cells assessed as fractional inhibition at 5 uM preincubated for 1 hr followed by irradiation with 10 Gy IR and measured after 6 days by MTT assay (reference value: 0.347); type: functional; outline: as §3
# [17] = biological target: T1, Nuclear factor erythroid 2-related factor 2 (Homo sapiens) (UniProt Q16236); assay: Synergistic inhibition of Nrf2 in human FADU cells at 0.5 uM followed by irradiation with 5 Gy IR incubated for 48 hrs by immunofluorescence analysis; type: cell-based
# T1 sequence (whole entry): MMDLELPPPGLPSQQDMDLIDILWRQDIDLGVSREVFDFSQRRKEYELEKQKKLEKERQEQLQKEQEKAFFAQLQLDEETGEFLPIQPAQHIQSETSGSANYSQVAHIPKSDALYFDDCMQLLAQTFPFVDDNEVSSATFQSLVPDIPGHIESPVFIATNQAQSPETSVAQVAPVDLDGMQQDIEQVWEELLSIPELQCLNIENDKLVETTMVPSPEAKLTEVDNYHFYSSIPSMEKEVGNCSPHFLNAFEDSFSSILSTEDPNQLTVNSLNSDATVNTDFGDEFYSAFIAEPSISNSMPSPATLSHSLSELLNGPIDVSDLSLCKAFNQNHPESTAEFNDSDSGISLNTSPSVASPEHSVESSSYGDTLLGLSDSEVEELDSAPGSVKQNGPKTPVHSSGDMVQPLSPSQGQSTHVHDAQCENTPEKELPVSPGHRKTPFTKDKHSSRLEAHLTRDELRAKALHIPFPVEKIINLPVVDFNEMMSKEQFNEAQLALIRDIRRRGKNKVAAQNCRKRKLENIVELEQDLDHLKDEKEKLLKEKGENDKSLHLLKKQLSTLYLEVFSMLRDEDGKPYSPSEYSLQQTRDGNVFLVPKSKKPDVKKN
smiles,measurement,setting,value
COc1ccc2c(c1)N(CCO)C1=C(C(=O)OC1)C2c1ccccc1 (configuration not stated),Activity,FaDu [1],Active
same,fractional inhibitory concentration index (FICI),SCC-25 [2],0.005
same,CI,FaDu [3],0.406
same,fractional inhibitory concentration index (FICI),FaDu [4],0.236
same,fractional inhibitory concentration index (FICI),SCC-25 [5],0.658
same,Activity,FaDu [6],Tde
same,CI,SCC-25 [7],0.395
same,CI,SCC-25 [8],1.753
same,CI,FaDu [9],0.572
same,CI,FaDu [10],0.856
same,fold change (FC),FaDu [11],3
same,CI,SCC-25 [12],0.386
same,Activity,FaDu [13],Active
same,fractional inhibitory concentration index (FICI),FaDu [14],0.136
same,fractional inhibitory concentration index (FICI),FaDu [15],0.437
same,fractional inhibitory concentration index (FICI),SCC-25 [16],0.71
same,inhibition,[17],Active
